Activity data for one compound are collected here from ChEMBL document CHEMBL3272112, “Cycloalkanones. 8. Hypocholesterolemic activity of long-chain ketones related to pentadecanone” (J Med Chem, 1976).

Data set [1] concerns Rattus norvegicus. In words: Hypocholesterolemic activity in Sprague-Dawley rat assessed as serum cholesterol level at 5 mg/kg/day, po administered via intubation measured on day 16 by Liebermann-Burchard method relative to control. The class given is functional. Put shortly:
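Male Sprague-Dawley rats given compound homogenized in 1% CMC once daily at 11:00 a.m. by oral intubation needle (0.2 cc), doses calculated on weekly body weights; tail-vein blood drawn 24 h after last dose; nonhemolyzed serum (30 μ) assayed by modified Liebermann-Burchard method; N = 8; % of control, mean ± SD; Student's t test.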

Data set [2] relates to Rattus norvegicus. The data set is described as follows: Toxicity in Sprague-Dawley rat assessed as food intake at 20 mg/kg/day measured after 2 weeks (reference value: 24.8 +/- 1.1 g/day). The note with it: in vivo, 336 h. The class given is organism-based.
Data set [3] deals with Rattus norvegicus. The data set is described as follows: Toxicity in Sprague-Dawley rat assessed as food intake at 50 mg/kg/day measured after 2 weeks (reference value: 24.8 +/- 1.1 g/day). The class given is organism-based. The note with it: in vivo, 336 h.
Data set [4] is filed under the species Rattus norvegicus. In words: Disruption of rat liver cell membrane assessed as unlysed cells at 10 mg per gram of tissue measured at 15 mins (reference value: 91 +/- 6%). The class given is functional. Put shortly: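 Rat liver 10% homogenate in 0.25 M sucrose + 0.001 M EDTA, pH 7.2, incubated at 37°C with Hanke's buffer pH 7.2 and drug suspended in 1% CMC (dose as mg drug per g wet liver); turbidity read as absorbance at 660 nm over 0–4 hr, falling absorbance taken as lysis; expressed as % unlysed cells; vehicle 1% CMC control.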

Data set [5] concerns Rattus norvegicus. In words: Toxicity in Sprague-Dawley rat assessed as atrophy of testis at 10 mg/kg/day administered for 16 days measured on day 16 post last dose. To be noted: in vivo, 384 h. The class given is organism-based.

On to `CCCCCCCCCCCCCCC(C)=O`, for which the Activity in the data set on Rattus norvegicus [1] is 67%; in the data set with Rattus norvegicus [2], 24.2 g/day; with Rattus norvegicus [3], 25.6 g/day; in the data set filed under Rattus norvegicus [4] it was 96%; with Rattus norvegicus [5], “Non-toxic”.
